Experimental data: ChEMBL document CHEMBL4513216, “Probing the Open Global Health Chemical Diversity Library for Multistage-Active Starting Points for Next-Generation Antimalarials” (ACS Infect Dis, 2020)

Experiment: Toxicity liver stage against HepG2, at 10uM
Type: cell-based
Set-up: test concentration 10 uM, cell line HepG2-A16-CD81EGFP
Details: human, HepG2-A16-CD81EGFP cells; read-out: INHIBITION
How it was run: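 Uninfected HepG2-A16-CD81EGFP cells, 3 × 10^3 per well, 1536-well, plated on prespotted compound at 10 μM final, parasite-free screening media added to match infected plates; puromycin 10 μM positive, DMSO 0.5% negative; run in parallel with 48 h PbLuc assay at 37 °C, 5% CO2; viability by CellTiter-Glo luminescence, normalized to controls.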
For `CN1CCCN(CC(CC(=O)Nc2ccc(Cl)cc2)C(=O)O)CC1` (stereo not given), the cytotoxicity at 10 µM was -5.4%.
For `Cc1ccc(CN2CCc3c(C(=O)N(C)C)n[nH]c3C2)o1`, the cytotoxicity at 10 µM was 2.14%.
For `Cn1nc(CNC(=O)CC#N)c2c1CN(C(N)=O)CC2`, the cytotoxicity at 10 µM was 3.8%.
`COc1cc(N2C[C@H](C(=O)N3CCCC3)[C@@H]3CCO[C@@H]3C2)ncn1` showed a cytotoxicity at 10 µM of -0.211%.
With `c1cc(-c2ccc3c(c2)C2(CC3)CCN(c3nncs3)CC2)ccn1` the cytotoxicity at 10 µM was 1.13%.
`COc1cccc(C2SCC(=O)Nc3ccsc32)c1OC` (stereo not given) gave a cytotoxicity at 10 µM of 0.661%.
For `COc1ccccc1C1CC(=O)Nc2nc(N3CCCCC3)sc21` (stereo not given), the cytotoxicity at 10 µM was 11.5%.
Work on `O=C1CSC(c2ccc(O)c(Cl)c2)c2c(n(C3CCOCC3)[nH]c2=O)N1` (stereo not given) yielded a cytotoxicity at 10 µM of -3.08%.
Work on `CCS(=O)(=O)N1CC[C@]2(C[C@@H](OCC3CC3)CO2)C1` yielded a cytotoxicity at 10 µM of -15.6%.
With `CCC1=N[C@@]2(CC[C@@H]3CN(S(=O)(=O)CC(C)C)C[C@@H]32)C(=O)N1C` the cytotoxicity at 10 µM was 5.24%.
In the case of `Cn1nnc2c1C(COCC1CC1)CN(C(=O)Cc1ccsc1)C2` (stereo not given), the cytotoxicity at 10 µM is reported as -0.11%.
With `COc1cc(NC(=O)NCC2CCCO2)cc(OC)c1` (stereo not given) the cytotoxicity at 10 µM was 15.6%.
`CCn1cc(NC(=O)c2cc(C)nc(N3CCOCC3)n2)cn1` gave a cytotoxicity at 10 µM of 6%.
In the case of `O=C(NC1=NCCCN1c1ccc(Cl)cc1)c1cccc(Cl)c1`, the cytotoxicity at 10 µM is reported as -17.5%.
`CN(C)C(=O)c1cccc(C2CNCCN2C)c1` (stereo not given) gave a cytotoxicity at 10 µM of -3.15%.
`Cc1cnc(-c2nc(C3CCCN(Cc4cccs4)C3)no2)cn1` (stereo not given) showed a cytotoxicity at 10 µM of 1.33%.
`CCn1c(C)nc2cc(NC(=O)CC3CCN(S(C)(=O)=O)CC3)ccc21` showed a cytotoxicity at 10 µM of 4.39%.
`CN(C)c1cncc(C2CCN(CCO)CC2)n1` showed a cytotoxicity at 10 µM of 3.29%.
Compound `O=C(NCCNC(=O)C1CCN(c2ncccn2)CC1)c1ccoc1` has a cytotoxicity at 10 µM of -9.99%.
For `CC1CCN(S(=O)(=O)NC(C)Cc2ccco2)CC1` (stereo not given), the cytotoxicity at 10 µM was 3.53%.
With `Cn1cc(C(NCc2ccc(F)cc2)c2cccc(F)c2)cn1` (stereo not given) the cytotoxicity at 10 µM was 0.137%.
With `CC(=O)N1CCCN(CCCc2ccccc2)CC1` the cytotoxicity at 10 µM was -9.28%.
Work on `CCc1ncc2c(n1)CN(CC(=O)NC1CCCCNC1=O)CC2` (stereo not given) yielded a cytotoxicity at 10 µM of 6.61%.
`CN(Cc1ccccc1F)C(=O)c1cc(Cl)c[nH]1` showed a cytotoxicity at 10 µM of -5.45%.
In the case of `O=S(=O)(NCc1ccnc(-n2ccnc2)c1)c1cncc(Cl)c1`, the cytotoxicity at 10 µM is reported as 3.46%.
`CCN(Cc1cnc(C)cn1)C1CCN(c2ccccc2)C1=O` (stereo not given) gave a cytotoxicity at 10 µM of 4.81%.
In the case of `Cc1noc(C)c1CN1CCC(NC(=O)OC(C)(C)C)CC1`, the cytotoxicity at 10 µM is reported as 6.27%.
With `COCCCNC(=O)c1c[nH]c2ccc(OC)cc12` the cytotoxicity at 10 µM was -4.76%.
For `Cc1nc2cc(=O)[nH]n2c(C)c1CC(=O)Nc1cnn(C)c1`, the cytotoxicity at 10 µM was 4.58%.
Compound `CCn1nc(C)c(CNC(=O)NCC(C)(O)c2ccsc2)c1C` (stereo not given) has a cytotoxicity at 10 µM of 7.59%.
Work on `O=C1OCCN1CCN1CCCN(Cc2ccccc2F)CC1` yielded a cytotoxicity at 10 µM of -7.11%.
For `CCCC(C)Sc1nnnn1C1CCOCC1` (stereo not given), the cytotoxicity at 10 µM was 2.3%.
With `O=C(NCCc1ccccn1)NC1CCN(c2ccccc2)C1=O` (stereo not given) the cytotoxicity at 10 µM was -2.84%.
With `O=C(C(CNCc1cccc(O)c1)c1ccccc1)N1CCOCC1` (stereo not given) the cytotoxicity at 10 µM was -2.06%.
With `N#Cc1ccc(CN2C(=O)c3ccccc3CS2(=O)=O)c(F)c1` the cytotoxicity at 10 µM was -0.639%.
For `Cc1c(C(=O)NC(C)C)nnn1-c1cccc(C(F)(F)F)c1`, the cytotoxicity at 10 µM was -1.54%.
In the case of `Cc1cc(C)n(CC2CCCN2C(=O)c2ccc3c(c2)OCCO3)n1` (stereo not given), the cytotoxicity at 10 µM is reported as 5.43%.
In the case of `Cc1nn(C(C)C)c(C)c1S(=O)(=O)Nc1cccc(C(=O)O)c1`, the cytotoxicity at 10 µM is reported as 9.53%.
For `CNC(=O)C1CCC(NC(=O)c2cc(C3CC3)n(C(C)(C)C)n2)CC1` (stereo not given), the cytotoxicity at 10 µM was 4.74%.
Work on `Nc1nccnc1C(=O)N1CC(OCc2cccc3ccccc23)C1` yielded a cytotoxicity at 10 µM of 7.39%.
`CCC(C)(C)C(=O)NCCCOC1CCOC1` (stereo not given) showed a cytotoxicity at 10 µM of -6.21%.
In the case of `COCCN(C)c1ccc(NCc2cccnc2)nc1`, the cytotoxicity at 10 µM is reported as -9.9%.
In the case of `CCOc1ccc(C(F)(F)F)cc1NC(=O)N1CCNC(=O)C1`, the cytotoxicity at 10 µM is reported as -1.11%.
For `COc1ccc(-c2ccc(C(=O)O)c(F)c2)c(F)c1`, the cytotoxicity at 10 µM was -0.378%.
With `CCc1ccc(C(COC)NC(=O)c2ccc(O)nc2)o1` (stereo not given) the cytotoxicity at 10 µM was 3.06%.
For `O=C(CC1=CCCCC1)Nc1ccc(CN2C(=O)CCC2=O)cc1`, the cytotoxicity at 10 µM was 0.719%.
Work on `COc1ccnc(N(C)Cc2ccccc2OC(F)(F)F)n1` yielded a cytotoxicity at 10 µM of 6.15%.
Work on `Cc1noc(C)c1CC(=O)OCc1nc(N)c2ccccc2n1` yielded a cytotoxicity at 10 µM of 6.83%.
With `Cn1cnnc1-c1cncc(NCc2cccc3c2OCO3)c1` the cytotoxicity at 10 µM was 9.15%.
In the case of `CCCS(=O)(=O)NC(=O)c1ccc(CC)o1`, the cytotoxicity at 10 µM is reported as -8.37%.
`CC(Cc1ccco1)NC(=O)CSc1nnc[nH]1` (stereo not given) showed a cytotoxicity at 10 µM of 13%.
For `COCC1CN(C(=O)Nc2cc(-n3cccc3)ccc2F)CCO1` (stereo not given), the cytotoxicity at 10 µM was 3.61%.
Work on `Cc1oc(C(=O)O)cc1S(=O)(=O)Nc1cccc(-n2nccc2C)c1` yielded a cytotoxicity at 10 µM of 4.46%.
`COC(=O)C1CCN(c2cncc(-n3nc(C)cc3C)n2)CC1` showed a cytotoxicity at 10 µM of -9.44%.
`COc1cc(C)nc(N2CCN(C(=O)CCc3cscn3)CC2)n1` gave a cytotoxicity at 10 µM of -10.2%.
